The source of these data is ChEMBL document CHEMBL4765486, “Novel Nonsecosteroidal Vitamin D Receptor Modulator Combined with Gemcitabine Enhances Pancreatic Cancer Therapy through Remodeling of the Tumor Microenvironment” (J Med Chem, 2021).

SMILES strings stand for the structures. The source made the active and inactive calls. Bounds are passed on as bounds.

The target of data set [1] is T1, Vitamin D3 receptor (Homo sapiens) (UniProt P11473).
T1 sequence (whole entry): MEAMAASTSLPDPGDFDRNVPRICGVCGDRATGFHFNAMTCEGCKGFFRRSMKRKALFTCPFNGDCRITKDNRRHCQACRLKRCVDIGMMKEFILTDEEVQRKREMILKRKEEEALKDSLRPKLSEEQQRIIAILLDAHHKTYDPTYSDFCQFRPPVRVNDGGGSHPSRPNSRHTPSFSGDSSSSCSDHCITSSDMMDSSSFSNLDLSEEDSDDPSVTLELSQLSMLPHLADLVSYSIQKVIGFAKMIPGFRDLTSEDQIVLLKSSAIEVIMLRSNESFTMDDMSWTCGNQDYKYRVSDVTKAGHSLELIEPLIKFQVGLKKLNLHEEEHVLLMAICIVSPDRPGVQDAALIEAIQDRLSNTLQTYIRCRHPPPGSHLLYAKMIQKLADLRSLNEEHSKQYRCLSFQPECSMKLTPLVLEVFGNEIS
In words: Binding affinity to VDR (unknown origin) at 1 uM by fluorescence polarization assay relative to calcipotriol. Put shortly:
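PolarScreen VDR competitor fluorescence polarization assay with compounds at 1 μM in triplicate. Read-out used 535 nm excitation and 590 nm emission filters.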
In general terms: Polarisation of emitted light reports the rotation of a fluorescent probe.

Data set [2] is described as follows: Cytotoxicity against rat LTC-14 cells assessed as reduction in cell proliferation incubated for 24 hrs by MTT assay. The class given is cell-based. Particulars: LTC-14, 24 h. Background: Tetrazolium assays rely on reduction of a dye to a coloured formazan, in cell work by metabolically active cells.
In data set [3] the test system is LTC-14. Briefly: Inhibition of rat LTC-14 cell activation assessed decrease in TGF-beta1 induced Colla1 mRNA expression at 0.5 uM incubated for 24 hrs by q-PCR analysis. It is filed as functional. Put shortly: (§1)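 Immortalized rat PSC line LTC-14, about 1×10^5 cells per well, was grown 24 h at 37 °C in 5% CO2. Cells then received compound (0.5 μM) plus TGF-β1 for 24 h; TGF-β1 is stated as 0.5 ng/mL in the text and 5 ng/mL in the methods. Col1a1 and Acta2 mRNA were measured by RT-qPCR. Mean ± SD versus TGF-β1 alone.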

Data set [4] deals with LTC-14. Briefly: Inhibition of rat LTC-14 cells activation assessed decrease in TGF-beta1 induced Acta2 mRNA expression at 0.5 uM incubated for 24 hrs by q-PCR analysis. It is filed as functional, cell-based. Put shortly: as §1
The subject of data set [5] is LTC-14. In words: Inhibition of rat LTC-14 cells activation assessed decrease in TGF-beta1 induced collagen 1 protein expression at 0.5 uM incubated for 24 hrs by Western blot analysis. The class given is functional, cell-based. Put shortly:
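LTC-14 cells were treated for 24 h with compound (0.5 μM) plus TGF-β1 (0.5 ng/mL in the text, 5 ng/mL in the methods). Lysates were run on 10% SDS-PAGE, transferred to PVDF and probed with rabbit anti-collagen I, with β-actin as reference. Bands were quantified by densitometry versus TGF-β1 alone.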
(In general: In western blotting, separated proteins are transferred to a membrane and probed.)

For data set [6], the system named is LTC-14. Briefly: Inhibition of rat LTC-14 cells activation assessed as inhibition of PDGFA mRNA expression at 0.5 uM treated under conditioned media of DSL-6A/C1 cells for 24 hrs by q-PCR analysis. The class given is functional, cell-based. The essentials: (§2)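 LTC-14 PSCs were exposed for 24 h to conditioned medium from rat DSL-6A/C1 cancer cells containing compound at 0.5 μM. Pdgfa, Pdgfb, Fgf2, Hgf and Periodin mRNA were quantified by RT-qPCR. Three repeats, mean ± SD versus CM alone.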

Data set [7] concerns LTC-14. In words: Inhibition of rat LTC-14 cells activation assessed as inhibition of PDGFB mRNA expression at 0.5 uM treated under conditioned media of DSL-6A/C1 cells for 24 hrs by q-PCR analysis. The class given is functional, cell-based. Put shortly: as §2
Data set [8] relates to LTC-14. Briefly: Inhibition of rat LTC-14 cells activation assessed as inhibition of Fgf mRNA expression at 0.5 uM treated under conditioned media of DSL-6A/C1 cells for 24 hrs by q-PCR analysis. The class given is functional, cell-based. Put shortly:
as §2

The subject of data set [9] is LTC-14. In words: Inhibition of rat LTC-14 cells activation assessed as inhibition of Hgf mRNA expression at 0.5 uM treated under conditioned media of DSL-6A/C1 cells for 24 hrs by q-PCR analysis. It is filed as functional, cell-based. The essentials: as §2
For data set [10], the system named is LTC-14. In words: Inhibition of rat LTC-14 cells activation assessed as inhibition of Periodin-mRNA expression at 0.5 uM treated under conditioned media of DSL-6A/C1 cells for 24 hrs by q-PCR analysis. It is filed as functional, cell-based. The essentials:
as §2

Data set [11] in a line: Cytotoxicity against rat DSL-6A/C1 cells assessed as reduction in cell proliferation at 0.5 uM incubated for 24 hrs by MTT assay. The class given is cell-based. Particulars: dsl-6a/c1, 24 h.
Data set [12] concerns LTC-14. In words: Inhibition of rat LTC-14 cells interaction with DSL-6A/C1 cells in conditioned media assessed as inhibition of PDGF-A protein expression at 0.5 uM measured after 24 hrs by Western blot analysis. The class given is functional, cell-based. The essentials: (§3)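 LTC-14 cells were treated for 24 h with DSL-6A/C1 conditioned medium plus compound (0.5 μM). Proteins were separated on 10% SDS-PAGE, transferred to PVDF and probed with rabbit anti-PDGF-A or anti-POSTN, with β-actin as loading reference.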

The subject of data set [13] is LTC-14. In words: Inhibition of rat LTC-14 cells interaction with DSL-6A/C1 cells in conditioned media assessed as inhibition of POSTN protein expression at 0.5 uM measured after 24 hrs by Western blot analysis. It is filed as functional, cell-based. Put shortly: as §3

By IC50 is commonly meant the concentration that inhibits the measured activity by half.

Consider `CCn1c(C(=O)NCCN2CCCCC2)ccc1C(CC)(CC)c1ccc(OCCC(C)(C)O)c(C)c1`, for which the RBA in [1] came out at 24%. Besides, the IC50 in data set [2] was > 10 µM. Further, the inhibition result in data set [3], in [4], in data set [5], in data set [6], in data set [7] and in data set [8] was “Active” in each case. The inhibition entry in [9] and in [10] was “Active” throughout. In addition, in [11], the Activity result is recorded as “Non-Toxic”.
Turning to `CCN(CC)CCNC(=O)c1ccc(C(CC)(CC)c2ccc(OCCC(C)(C)O)c(C)c2)n1CC`, the RBA in data set [1] was 36%. In addition, the IC50 in data set [2] is > 10 µM. For the same compound, the inhibition entry in [3], in [4], in [5], in [6], in data set [7] and in data set [8] was “Active” throughout. Further, the inhibition result in data set [9] and in data set [10] was “Active” throughout. In addition, the Activity result in [11] is listed as “Non-Toxic”.
Consider `CCn1cc(C(CC)(CC)c2ccc(OCC(C)O)c(C)c2)cc1C(=O)NCCN1CCCCC1` (stereo unspecified), for which the RBA result in data set [1] was “inactive”. The IC50 in data set [2] is > 10 µM. For the same compound, the inhibition entry in [3], in data set [4], in data set [5], in data set [6], in [7] and in [8] was “Active” each time. In addition, the inhibition entry in data set [9] and in data set [10] was “Active” each time. In data set [11], the Activity entry was “Non-Toxic”.
For `CCn1cc(C(CC)(CC)c2ccc(OCC(C)O)c(C)c2)cc1C(=O)NCCCN(CCO)CCO` (stereo unspecified), in [1] (filed as agonist), the RBA came to 70%. In data set [2], the IC50 was > 10 µM. The inhibition entry in data set [3], in [4] and in data set [5] was “Active” in each case.
For `CCn1c(C(=O)NCC2CCOCC2)ccc1C(CC)(CC)c1ccc(OCCC(C)(C)O)c(C)c1`, the RBA in [1] (filed as agonist) turned out to be 77%. Also, the IC50 in data set [2] is > 10 µM. Further, the inhibition result in data set [3], in [4] and in data set [5] was “Active” in each case.
With `CCN(CC)CCNC(=O)c1ccc(C(CC)(CC)c2ccc(OCCCCC(O)(CC)CC)c(C)c2)n1CC`, the RBA in data set [1] (filed as agonist) worked out at 71%. For the same compound, in data set [2], the 50% inhibitory concentration (IC50) was > 10 µM. Further, the inhibition entry in data set [3], in [4] and in data set [5] was “Active” in each case.
`CCN(CC)CCCNC(=O)c1cc(C(CC)(CC)c2ccc(OCC(O)c3ccccc3)c(C)c2)cn1CC` (stereo unspecified): the RBA in data set [1] (filed as agonist) turned out to be 59%. Also, the IC50 in data set [2] was > 10 µM. Also, the inhibition result in data set [3], in data set [4] and in data set [5] was “Active” in each case.
For the compound `CCN(CC)CCNC(=O)c1cc(C(CC)(CC)c2ccc(OCCCCC(O)(CC)CC)c(C)c2)cn1CC`, in [1] (filed as agonist), the RBA worked out at 41%. For the same compound, the IC50 in data set [2] was > 10 µM. In addition, the inhibition result in data set [3], in data set [4] and in data set [5] was “Active” throughout.
Turning to `CCn1c(C(=O)NCCN2CCN(C)CC2)ccc1C(CC)(CC)c1ccc(OCCC(C)(C)O)c(C)c1`, the RBA in data set [1] (filed as agonist) amounted to 68%. Besides, the half-inhibitory concentration (IC50) in data set [2] was > 10 µM. Besides, the inhibition entry in data set [3], in [4], in [5], in [12], in [13] and in [6] was “Active” in each case. For the same compound, the inhibition entry in data set [7], in data set [8], in [9] and in data set [10] was “Active” throughout. For the same compound, the Activity result in [11] is “Non-Toxic”.
For `CCN(CC)CCCNC(=O)c1ccc(C(CC)(CC)c2ccc(OCCCC(O)(CC)CC)c(C)c2)n1CC`, the RBA in data set [1] was 23%. The IC50 in data set [2] was > 10 µM. Moreover, the inhibition result in [3], in data set [4] and in [5] was “Active” each time.
For the compound `CCN(CC)CCCNC(=O)c1ccc(C(CC)(CC)c2ccc(OCC(O)C3CC3)c(C)c2)n1CC` (stereo unspecified), the RBA in data set [1] turned out to be 39%. In addition, the IC50 in [2] was > 10 µM. Besides, the inhibition result in [3], in data set [4] and in [5] was “Active” each time.
For `CCCC(O)(CCC)CCCCOc1ccc(C(CC)(CC)c2ccc(C(=O)NCCCN(CC)CC)n2CC)cc1C`, the RBA in data set [1] (filed as agonist) is 64%. Moreover, the 50% inhibitory concentration (IC50) in data set [2] is > 10 µM. For the same compound, the inhibition result in data set [3], in data set [4] and in [5] was “Active” throughout.
`CCn1cc(C(CC)(CC)c2ccc(OCC(C)O)c(C)c2)cc1C(=O)NCCCN1CCN(C)CC1` (stereo unspecified): the RBA in data set [1] (filed as agonist) is 62%. In [2], the IC50 was > 10 µM. The inhibition entry in [3], in [4] and in data set [5] was “Active” in each case.
In the case of `CCn1c(C(=O)NCCN(C)C)ccc1C(CC)(CC)c1ccc(OCCC(C)(C)O)c(C)c1`, in data set [1] (filed as agonist), the RBA was found to be 48%. Moreover, the 50% inhibitory concentration (IC50) in data set [2] is > 10 µM. The inhibition entry in data set [3], in data set [4] and in data set [5] was “Active” throughout.
In the case of `CCn1c(C(=O)NCCCN2CCOCC2)ccc1C(CC)(CC)c1ccc(OCCC(C)(C)O)c(C)c1`, the RBA in data set [1] (filed as agonist) came out at 63%. Also, the 50% inhibitory concentration (IC50) in data set [2] is > 10 µM. Moreover, the inhibition entry in data set [3], in data set [4] and in data set [5] was “Active” each time.
With `CCN(CC)CCCNC(=O)c1ccc(C(CC)(CC)c2ccc(OCC(C)O)c(C)c2)n1CC` (stereo unspecified), the RBA in data set [1] turned out to be 30%. In addition, the IC50 in data set [2] was > 10 µM. Further, the inhibition result in [3], in data set [4] and in data set [5] was “Active” in each case.
On to `CCCC(O)(CCC)CCOc1ccc(C(CC)(CC)c2ccc(C(=O)NCCCN(CC)CC)n2CC)cc1C`, for which, in data set [1] (filed as agonist), the RBA came out at 54%. In data set [2], the IC50 was > 10 µM. Also, the inhibition entry in data set [3], in [4] and in [5] was “Active” throughout.
As for `CCN(CC)CCCNC(=O)c1ccc(C(CC)(CC)c2ccc(OCCCCC(C)(C)O)c(C)c2)n1CC`, the RBA in [1] amounted to 26%. Moreover, the IC50 in [2] is > 10 µM. The inhibition result in [3], in data set [4] and in [5] was “Active” in each case.
With `CCN(CC)CCCNC(=O)c1cc(C(CC)(CC)c2ccc(OCCCCCC(C)(C)O)c(C)c2)cn1CC`, in data set [1], the RBA result is “inactive”. The concentration for half-maximal inhibition (IC50) in data set [2] was > 10 µM. Further, the inhibition result in [3], in data set [4] and in data set [5] was “Active” in each case.
